Ecoli tolC = blocks growth of E. coli BW25113 tolC mutant; OD615; actives 2.2% (n = 65,000); growth inhibition, % at 10 µM (by protocol);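 active = growth inhibition at or above a cutoff equal to the mean over every tested compound plus 3 SD, cut at about 60% in these data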;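 also: growth measured after 20 h incubation at 37 °C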
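Test system: tolC-deleted E. coli BW25113; medium: LB with kanamycin 50 µg/mL; compound: single-point testing at 10 µM; incubation: 20 h compound exposure of bacteria at 37 °C; signal: OD at 615 nm; evaluation: growth inhibition in percent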
FAK blocker = inhibitors of human focal adhesion kinase; Q05397; biochemical FAK kinase activity assay; inhibition, %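 (tested at 7 µM)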; actives 0.84% (n = 97,000); in the data active = inhibition above about 19%;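 also: 0% = DMSO and 100% = reference compound high control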
Calb biofilm kill = kills Candida albicans biofilms; C. albicans biofilm + clotrimazole, Alamar Blue; inhibition, % at 6 µM; actives 0.14% (n = 85,000);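 active = inhibition above 20%; inactive = inhibition below 20%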;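 also: preformed 24 hr biofilms exposed to compound for 48 hr; 0% = biofilm without compound and 100% = blank killed by clotrimazole plus chlorhexidine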
PostGolgi yeast = growth inhibition of a yeast mutant, post-Golgi transport screen; AID 739; post-Golgi transport phenotypic cell assay; inhibition, % at 10 µM; actives 0.9% (n = 98,000);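 also: yeast cells grown in 1536-well plates; yeast grown about 18 h at 30C before absorbance read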
PostGolgi ctrl = growth of the yeast control strain, post-Golgi counter-screen | AID 738 | inhibition, % at 10 µM | actives 5% (n = 98,000) | efflux-deficient yeast background strain, growth absorbance A615, 16 h
Pyk2 oligo antag = blocks oligomerization of human Pyk2 in cells; AID 1347419; Q293 cells, Pyk2 FERM NanoBiT luminescence; active compounds read low; actives 0.83% (n = 99,000); z-score (the deposit names both 25 µM and 10 µM);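 active = Z-score of -3 or lower, scaled per plate to the spread of control and sample wells; inactive = z-score above -3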;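 also: negative z-score means lost luminescence so less FERM oligomerization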
Target sequence (Q14289 whole entry, looked up): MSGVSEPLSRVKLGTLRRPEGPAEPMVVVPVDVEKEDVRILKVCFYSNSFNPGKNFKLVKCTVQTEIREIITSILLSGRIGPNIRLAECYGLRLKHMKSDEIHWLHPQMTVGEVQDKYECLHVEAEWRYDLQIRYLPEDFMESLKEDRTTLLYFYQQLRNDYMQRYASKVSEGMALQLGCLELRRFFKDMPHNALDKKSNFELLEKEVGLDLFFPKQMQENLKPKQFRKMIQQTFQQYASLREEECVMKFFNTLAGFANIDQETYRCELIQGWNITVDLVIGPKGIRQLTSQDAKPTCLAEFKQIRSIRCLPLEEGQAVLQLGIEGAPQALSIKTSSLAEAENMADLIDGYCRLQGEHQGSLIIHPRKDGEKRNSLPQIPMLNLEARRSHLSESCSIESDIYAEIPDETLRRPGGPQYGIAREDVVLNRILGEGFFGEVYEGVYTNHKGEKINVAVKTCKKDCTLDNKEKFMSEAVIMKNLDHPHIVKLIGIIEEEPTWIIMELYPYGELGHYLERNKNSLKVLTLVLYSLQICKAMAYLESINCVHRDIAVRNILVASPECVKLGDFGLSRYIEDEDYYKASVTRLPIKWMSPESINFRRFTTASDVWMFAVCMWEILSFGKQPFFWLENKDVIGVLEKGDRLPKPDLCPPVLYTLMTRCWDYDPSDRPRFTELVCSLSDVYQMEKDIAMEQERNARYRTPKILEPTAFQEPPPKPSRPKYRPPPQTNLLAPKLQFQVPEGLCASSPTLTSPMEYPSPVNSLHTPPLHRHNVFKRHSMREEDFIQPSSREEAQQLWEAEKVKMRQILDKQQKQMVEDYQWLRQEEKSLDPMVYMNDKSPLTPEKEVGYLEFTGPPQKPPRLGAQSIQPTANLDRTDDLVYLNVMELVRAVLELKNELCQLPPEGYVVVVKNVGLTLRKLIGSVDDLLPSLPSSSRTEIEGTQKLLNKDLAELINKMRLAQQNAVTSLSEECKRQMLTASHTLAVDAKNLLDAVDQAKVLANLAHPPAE
Numbers without * were called inactive. Hits are enriched below; roughly 6.9% of the tested compounds scored in any of these assays. Rule as the data show it, unless noted: active = inhibition above about 30%; inactive = the rest.

How did O=C(/C=C/c1cccs1)Nc1nc(-c2ccccc2)cs1 do in these assays?
FAK blocker: -7; PostGolgi yeast: -3; PostGolgi ctrl: 33*; Pyk2 oligo antag: -1.2

How did OC(c1ccccc1)(c1ccc(F)cc1)C(c1ccccc1)N1CCOCC1 (stereo unspecified) do in these assays?
FAK blocker: -4; Calb biofilm kill: 4; PostGolgi yeast: 7; PostGolgi ctrl: 31*; Pyk2 oligo antag: -1.1

Results for CC1CCN(S(=O)(=O)c2ccc3ccccc3c2)CC1 ?
FAK blocker: 1; Calb biofilm kill: 4; PostGolgi yeast: 5; PostGolgi ctrl: 34*; Pyk2 oligo antag: -2.4

Results for CCCNS(=O)(=O)c1ccc(OCC(=O)N2CCC(C(=O)OCC)CC2)cc1 ?
Ecoli tolC: 49; FAK blocker: 1; Calb biofilm kill: 4; PostGolgi yeast: -7; PostGolgi ctrl: 31*; Pyk2 oligo antag: 0.26

Results for COc1ccc(-c2cc(C(F)(F)F)nc(NC3CCCC3)n2)cc1OC ?
Ecoli tolC: 20; FAK blocker: 1; Calb biofilm kill: 4; PostGolgi yeast: 0; PostGolgi ctrl: 34*; Pyk2 oligo antag: -0.5

Results for Cn1c(=O)[nH]c(=O)c2c1nc(Sc1nc3ccccc3s1)n2Cc1ccccc1 ?
Ecoli tolC: -2; FAK blocker: 11; Calb biofilm kill: -1; PostGolgi yeast: 3; PostGolgi ctrl: 41*; Pyk2 oligo antag: -0.63

Results for CC1CN(CCCCOc2ccc(C(C)C)cc2)CC(C)O1 (stereo unspecified) ?
FAK blocker: 4; Calb biofilm kill: 5; PostGolgi yeast: 97*; PostGolgi ctrl: 53*; Pyk2 oligo antag: -0.66

Results for COc1ccc(NC(=O)COC(=O)c2ncc(Cl)c(Cl)c2Cl)c(OC)c1 ?
Pyk2 oligo antag: 1.4

How did CCCCN(CC)CCNc1c(NC2CCN(C(=O)OCC)CC2)c(=O)c1=O do in these assays?
Ecoli tolC: -21; FAK blocker: 0; Calb biofilm kill: -1; PostGolgi yeast: -4; PostGolgi ctrl: 36*

Results for Cc1nc2sc(C(c3cccs3)N3CCN(c4cccc(Cl)c4)CC3)c(O)n2n1 (stereo unspecified) ?
Ecoli tolC: 21; Calb biofilm kill: 9; PostGolgi yeast: -1; PostGolgi ctrl: 48*

What do the screens show for `OCC(O)CN1CCN(c2ccccc2)CC1` (stereo unspecified)?
Ecoli tolC: 10; Calb biofilm kill: 13

How did N#Cc1c(N2CCCCC2)nc(N)c2c(N)nc3c(c12)CC(c1ccccc1)O3 (stereo unspecified) do in these assays?
FAK blocker: -7; Calb biofilm kill: 0; PostGolgi yeast: 0; PostGolgi ctrl: 53*; Pyk2 oligo antag: -1.8

What do the screens show for `CCC(Sc1nc2n[nH]c(C)c2c(=N)n1-c1cccc(Cl)c1C)C(=O)N(CC)CC` (stereo unspecified)?
Ecoli tolC: 8; FAK blocker: 0; Calb biofilm kill: -2; PostGolgi yeast: -6; PostGolgi ctrl: -3; Pyk2 oligo antag: -3*

What do the screens show for `C/C(Cl)=C\Cn1c(NCCc2ccccc2)nc2c1c(=O)n(C)c(=O)n2C`?
Ecoli tolC: -21; Calb biofilm kill: 1; PostGolgi yeast: -1; PostGolgi ctrl: 11; Pyk2 oligo antag: -2.6

What do the screens show for `O=C(NCc1ccc2c(c1)OCO2)c1ccc(-c2ccc(Cl)cc2)o1`?
Ecoli tolC: 79*; FAK blocker: -2; Calb biofilm kill: 4; PostGolgi yeast: 16; PostGolgi ctrl: 70*; Pyk2 oligo antag: 0.66

What do the screens show for `COc1cc(C2N(c3ccccn3)C(=O)C3CCCN32)cc(OC)c1OC` (stereo unspecified)?
Ecoli tolC: -16; FAK blocker: 2; Calb biofilm kill: 5; PostGolgi yeast: 22; PostGolgi ctrl: 6; Pyk2 oligo antag: 0.71

How did CCc1ccc(C(=O)N2CCC(c3nc4ccccc4s3)CC2)cc1 do in these assays?
FAK blocker: -8; Calb biofilm kill: 4; PostGolgi yeast: -6; PostGolgi ctrl: 37*; Pyk2 oligo antag: -1.3

How did O=c1oc2ccc(Br)cc2cc1-c1nc2ccccc2o1 do in these assays?
Ecoli tolC: -5; FAK blocker: 9; Calb biofilm kill: 9; PostGolgi yeast: 8; PostGolgi ctrl: 17; Pyk2 oligo antag: 0.83

What do the screens show for `O=C1NC(=S)SC1=C1CCCCCC1`?
Ecoli tolC: 21; FAK blocker: -5; Calb biofilm kill: 10; PostGolgi yeast: 8; PostGolgi ctrl: 64*; Pyk2 oligo antag: -0.03

What do the screens show for `Cc1nnc(NC(=O)c2ccc(S(=O)(=O)N(C)Cc3ccccc3)cc2)o1`?
Ecoli tolC: 74*; FAK blocker: -3; Calb biofilm kill: 1; PostGolgi yeast: 0; PostGolgi ctrl: 11; Pyk2 oligo antag: -1.5

How did CCOC(=O)Nc1sc(C)nc1-c1ccccc1 do in these assays?
Ecoli tolC: 3; FAK blocker: -7; Calb biofilm kill: 4; PostGolgi yeast: 2; PostGolgi ctrl: -3; Pyk2 oligo antag: 0.91

What do the screens show for `C/C(=N\NC(=O)CSCc1ccc(Cl)cc1)c1ccc2c(c1)OCCO2`?
FAK blocker: -3; PostGolgi yeast: 3; PostGolgi ctrl: 31*; Pyk2 oligo antag: 0.83

How did Fc1cccc(Cn2ccc(-c3ccc4c(c3)OCO4)n2)c1 do in these assays?
FAK blocker: -1; PostGolgi yeast: 4; PostGolgi ctrl: 13; Pyk2 oligo antag: -0.82

Results for COc1cccc(-c2nc(N3CC(C)CC(C)C3)c3ccccc3n2)c1O (stereo unspecified) ?
Ecoli tolC: 3; FAK blocker: 0; PostGolgi yeast: 1; PostGolgi ctrl: 75*; Pyk2 oligo antag: 1

What do the screens show for `c1ccc(OCCCc2nc(-c3ccncc3)no2)cc1`?
Ecoli tolC: 16; FAK blocker: 0; Calb biofilm kill: 5; PostGolgi yeast: -5; PostGolgi ctrl: 17; Pyk2 oligo antag: 1.1

How did CCOc1nc(-c2ccncc2)nc2ccccc12 do in these assays?
Ecoli tolC: 10; FAK blocker: 4; Calb biofilm kill: 3; PostGolgi yeast: 5; PostGolgi ctrl: 35*; Pyk2 oligo antag: 0.45

What do the screens show for `Cc1ccc(C2CCN(C(=O)Nc3ccccc3)C2)cc1` (stereo unspecified)?
Ecoli tolC: 22; FAK blocker: 3; Calb biofilm kill: -2; PostGolgi yeast: 7; PostGolgi ctrl: 42*; Pyk2 oligo antag: 0.69

How did CCNC(=O)c1ccccc1NC(=O)c1cccc(S(=O)(=O)N2CCC(C)CC2)c1 do in these assays?
Ecoli tolC: 30; FAK blocker: -6; PostGolgi yeast: -4; PostGolgi ctrl: 23; Pyk2 oligo antag: -2.9

High-throughput results deposited in PubChem by several laboratories.
